In brackets after ≈: the same amount, converted by molar mass.
Assays:
Mus musculus [1] = assay: Compound was evaluated in vivo in blood samples from the orbital sinus for its concentration using Area under the time-concentration curve after 40 mg/kg intramuscular administration to mice; type: ADME, organism-based; set-up: dose 40 mg/kg, route intramuscular; conditions: im
Outline: (§1)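 Mice were dosed at 40 mg/kg, either orally with a blunt needle and syringe or intramuscularly, with separate groups for each route. Blood was drawn from the orbital sinus at 5, 15, 30, 60, 120 and 180 min. Urine was pooled over 24 h. Drug levels were measured by agar disk diffusion microbioassay with Salmonella enteritidis A9531 as the assay organism.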

[2] = Compound was evaluated in vivo in blood samples from the orbital sinus for its concentration after an intramuscular administration of 40 mg/kg in mice; type: ADME, organism-based; set-up: dose 40 mg/kg, route intramuscular; conditions: mouse, im; outline: as §1
Bacteroides fragilis = assay: Compound was tested in vitro for its antibacterial activity (minimum inhibitory concentration) against Bacteroides fragilis A 22862.; type: functional; conditions: A22862
Enterococcus faecalis = assay: In vitro antibacterial activity against Enterococcus faecalis A 9809; type: functional
Escherichia coli [3] = assay: Compound was tested for the dose to protect 50% of mice from lethal infection against Escherichia coli A 15119 after peroral administration to OF1-strain of female Swiss mice.; type: functional; conditions: po, read-out: PD50
Outline: (§2)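 Compounds dissolved in sterile water and given orally to female OF1 Swiss mice weighing 18-25 g, five mice per group.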

Escherichia coli [4] = assay: In vitro antibacterial activity against Escherichia coli A 15119; type: functional
Enterobacter cloacae = assay: In vitro antibacterial activity against Enterobacter cloacae A 9656; type: functional
Haemophilus influenzae = assay: In vitro antibacterial activity against Haemophilus influenzae A 21515; type: functional
Klebsiella pneumoniae = assay: In vitro antibacterial activity against Klebsiella pneumoniae A 9664; type: functional
Morganella morganii = assay: In vitro antibacterial activity against Morganella morganii A 15153; type: functional
Pseudomonas aeruginosa [5] = assay: Compound was tested in vitro for its antibacterial activity (minimum inhibitory concentration, MIC) against Pseudomonas aeruginosa A 9843; type: functional
Proteus mirabilis = assay: In vitro antibacterial activity (minimum inhibitory concentration, MIC) against Proteus mirabilis A 9900; type: functional
Pseudomonas aeruginosa [6] = assay: Compound was tested for the dose to protect 50% of mice from lethal infection against Pseudomonas aeruginosa A9843 after peroral administration to OF1-strain of female Swiss mice.; type: functional; conditions: po, read-out: PD50; outline: as §2
[7] = Compound was tested for the dose to protect 50% of mice from lethal infection against Streptococcus pneumoniae after peroral administration to OF1-strain of female Swiss mice.; type: functional; conditions: po, read-out: PD50; outline: as §2
Staphylococcus aureus [8] = assay: Compound was tested for the dose to protect 50% of mice from lethal infection against Staphylococcus aureus A 9606 after peroral administration to OF1-strain of female Swiss mice.; type: functional; conditions: po, read-out: PD50; outline: as §2
Serratia marcescens = assay: In vitro antibacterial activity (minimum inhibitory concentration) against Serratia marcescens A 20019.; type: functional
Streptococcus pneumoniae = assay: In vitro antibacterial activity against Streptococcus pneumoniae A 9585; type: functional
Staphylococcus aureus [9] = assay: In vitro antibacterial activity against Staphylococcus aureus A 24227; type: functional
Staphylococcus aureus [10] = assay: In vitro antibacterial activity (minimum inhibitory concentration, MIC) against Staphylococcus aureus A 9537.; type: functional
Mus musculus [11] = species on record: Mus musculus; conditions: in vivo, po, 40 mg/kg
in vivo [12] = conditions: mouse, po, 40 mg/kg
[13] = Compound was evaluated in vivo in blood samples from the orbital sinus for its half life after 40 mg/kg of intramuscular administration in mice.; type: ADME, organism-based; set-up: dose 40 mg/kg, route intramuscular; conditions: mouse, im
Mus musculus [14] = assay: Compound was evaluated in vivo in urine sample collected over 24 hours for its concentration after 40 mg/kg intramuscular administration to mice; type: functional; outline: as §1
Mus musculus [15] = assay: Compound was evaluated in vivo in urine sample collected over 24 hours for its concentration after 40 mg/kg peroral administration to mice; type: functional; conditions: route oral; outline: as §1
Canis familiaris [16] = species on record: Canis familiaris; conditions: dog, in vivo, po, 25 mg/kg
in vivo [17] = conditions: dog, po, 25 mg/kg
in vivo [18] = conditions: dog, po, 25 mg/kg; remark: listed apart in the source
in vivo [19] = conditions: mouse, blood, po, 40 mg/kg
Canis familiaris [20] = assay: Compound was evaluated in vivo in urine sample collected over 24 hours for its concentration after 25 mg/kg peroral administration to dogs.; conditions: route oral
[21] = Compound was evaluated in vivo in blood samples from the orbital sinus for its concentration after a intramuscular administration 40 mg/kg in mice; type: ADME, organism-based; set-up: dose 40 mg/kg, route intramuscular; conditions: mouse, im; outline: as §1

Row | Compound | AUC (Mus musculus [1]) [ng·h/mL] | Cmax [2] [ng/mL] | MIC (Bacteroides fragilis) [µg/mL] | MIC (Enterococcus faecalis) [µg/mL] | ED50 (Escherichia coli [3]) [mg/kg] | MIC (Escherichia coli [4]) [µg/mL] | MIC (Enterobacter cloacae) [µg/mL] | MIC (Haemophilus influenzae) [µg/mL] | MIC (Klebsiella pneumoniae) [µg/mL] | MIC (Morganella morganii) [µg/mL] | MIC (Pseudomonas aeruginosa [5]) [µg/mL] | MIC (Proteus mirabilis) [µg/mL] | ED50 (Pseudomonas aeruginosa [6]) [mg/kg] | ED50 [7] [mg/kg] | ED50 (Staphylococcus aureus [8]) [mg/kg] | MIC (Serratia marcescens) [µg/mL] | MIC (Streptococcus pneumoniae) [µg/mL] | MIC (Staphylococcus aureus [9]) [µg/mL] | MIC (Staphylococcus aureus [10]) [µg/mL] | AUC (Mus musculus [11]) [ng·h/mL] | also measured
1 | CC(C)(CF)n1cc(C(=O)O)c(=O)c2cc(F)c(N3CC4C[C@@H]3CN4)nc21.Cl | 20000 | 8000 | 8 | 2 | 2.4 | 0.06 | 0.13 | 0.13 | 0.25 | 0.25 | 0.5 | 0.5 | 4.9 | 57.4 | 25 | 0.25 | 0.5 | 2 | 0.25 | 7000 | S: 200 µg/mL; Cmax (in vivo [12]; blood): 4000 ng/mL
2 | CC(C)(C)n1cc(C(=O)O)c(=O)c2cc(F)c(N3C[C@H]4C[C@@H]3CN4)nc21 | 25000 | 13000 | 4 (≈ 11.1 µM) | 0.5 (≈ 1.39 µM) | 1.8 | 0.008 (≈ 0.0222 µM) | 0.016 (≈ 0.0444 µM) | 0.03 (≈ 0.0832 µM) | 0.016 (≈ 0.0444 µM) | 0.06 (≈ 0.166 µM) | 0.25 (≈ 0.694 µM) | 0.06 (≈ 0.166 µM) | 4.7 | 29.7 | 1.6 | 0.06 (≈ 0.166 µM) | 0.13 (≈ 0.361 µM) | 0.03 (≈ 0.0832 µM) | 0.03 (≈ 0.0832 µM) | 14000 | half-life [13]: 1.58 h; UR (Mus musculus [14]): 39%; UR (Mus musculus [15]): 34%; AUC (Canis familiaris [16]): 55000 ng·h/mL; S: 80 µg/mL; Cmax (in vivo [17]): 5600 ng/mL; Cmax (in vivo [12]; blood): 10000 ng/mL; half-life (in vivo [18]): 4.5 h; half-life (in vivo [19]): 1.6 h; UR (Canis familiaris [20]): 20%
3 | O=C(O)c1cn(C2CC2)c2cc(N3CCNCC3)c(F)cc2c1=O [CIPROFLOXACIN] | 21000 | 15000 | 4 (≈ 12.1 µM) | 0.5 (≈ 1.51 µM) | 0.4 | – | – | 0.03 (≈ 0.0905 µM) | 0.06 (≈ 0.181 µM) | – | – | 0.008 (≈ 0.0241 µM) | 2.6 | > 69 | 31 | 0.03 (≈ 0.0905 µM) | 0.25 (≈ 0.754 µM) | 0.13 (≈ 0.392 µM) | 0.06 (≈ 0.181 µM) | 7000 | UR (Mus musculus [14]): 46%; UR (Mus musculus [15]): 30%; Cmax (in vivo [17]): 3000 ng/mL; Cmax (in vivo [12]; in vivo): 6000 ng/mL; UR (Canis familiaris [20]): 17%
4 | CN1CCN(c2c(F)cc3c(=O)c(C(=O)O)cn(CCF)c3c2F)CC1 [FLEROXACIN] | 32000 | – | 1 (≈ 2.71 µM) | 8 (≈ 21.7 µM) | – | 0.03 (≈ 0.0812 µM) | 0.13 (≈ 0.352 µM) | 0.13 (≈ 0.352 µM) | 0.13 (≈ 0.352 µM) | 0.03 (≈ 0.0812 µM) | 2 (≈ 5.42 µM) | 0.06 (≈ 0.162 µM) | – | – | – | 0.13 (≈ 0.352 µM) | 2 (≈ 5.42 µM) | 0.25 (≈ 0.677 µM) | 0.06 (≈ 0.162 µM) | 23000 | Cmax [21]: 20000 ng/mL; half-life [13]: 1.02 h; UR (Mus musculus [14]): 64%; UR (Mus musculus [15]): 51%; Cmax (in vivo [12]; blood): 12000 ng/mL; half-life (in vivo [19]): 0.967 h

From ChEMBL document CHEMBL1125733, “Fluoronaphthyridines and -quinolones as antibacterial agents. 3. Synthesis and structure-activity relationships of new 1-(1,1-dimethyl-2-fluoroethyl), 1-[1-methyl-1-(fluoromethyl)-2-fluoroethyl], and 1-[1,1-(difluoromethyl)-2-fluoroethyl] substituted derivatives” (J Med Chem, 1991)
